The list is not random: actives were taken first. Their share in the collection is about 1.9%.
pCIP destab – p/CIP-EGFP fusion destabilizers, primary screen, fluorescence, F442A cells; AID 1984, 2009; 290,000 compounds, 0.01% hits; Q05BA5; 16 h; decrease of EGFP signal, % at 10 µM;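 active = EGFP signal decrease of at least 30% at 10 µM or well 3 SD below plate mean, unless failing retest; inactive = the rest, including hits failing retest or dose response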
Target sequence (Q05BA5 1-1403): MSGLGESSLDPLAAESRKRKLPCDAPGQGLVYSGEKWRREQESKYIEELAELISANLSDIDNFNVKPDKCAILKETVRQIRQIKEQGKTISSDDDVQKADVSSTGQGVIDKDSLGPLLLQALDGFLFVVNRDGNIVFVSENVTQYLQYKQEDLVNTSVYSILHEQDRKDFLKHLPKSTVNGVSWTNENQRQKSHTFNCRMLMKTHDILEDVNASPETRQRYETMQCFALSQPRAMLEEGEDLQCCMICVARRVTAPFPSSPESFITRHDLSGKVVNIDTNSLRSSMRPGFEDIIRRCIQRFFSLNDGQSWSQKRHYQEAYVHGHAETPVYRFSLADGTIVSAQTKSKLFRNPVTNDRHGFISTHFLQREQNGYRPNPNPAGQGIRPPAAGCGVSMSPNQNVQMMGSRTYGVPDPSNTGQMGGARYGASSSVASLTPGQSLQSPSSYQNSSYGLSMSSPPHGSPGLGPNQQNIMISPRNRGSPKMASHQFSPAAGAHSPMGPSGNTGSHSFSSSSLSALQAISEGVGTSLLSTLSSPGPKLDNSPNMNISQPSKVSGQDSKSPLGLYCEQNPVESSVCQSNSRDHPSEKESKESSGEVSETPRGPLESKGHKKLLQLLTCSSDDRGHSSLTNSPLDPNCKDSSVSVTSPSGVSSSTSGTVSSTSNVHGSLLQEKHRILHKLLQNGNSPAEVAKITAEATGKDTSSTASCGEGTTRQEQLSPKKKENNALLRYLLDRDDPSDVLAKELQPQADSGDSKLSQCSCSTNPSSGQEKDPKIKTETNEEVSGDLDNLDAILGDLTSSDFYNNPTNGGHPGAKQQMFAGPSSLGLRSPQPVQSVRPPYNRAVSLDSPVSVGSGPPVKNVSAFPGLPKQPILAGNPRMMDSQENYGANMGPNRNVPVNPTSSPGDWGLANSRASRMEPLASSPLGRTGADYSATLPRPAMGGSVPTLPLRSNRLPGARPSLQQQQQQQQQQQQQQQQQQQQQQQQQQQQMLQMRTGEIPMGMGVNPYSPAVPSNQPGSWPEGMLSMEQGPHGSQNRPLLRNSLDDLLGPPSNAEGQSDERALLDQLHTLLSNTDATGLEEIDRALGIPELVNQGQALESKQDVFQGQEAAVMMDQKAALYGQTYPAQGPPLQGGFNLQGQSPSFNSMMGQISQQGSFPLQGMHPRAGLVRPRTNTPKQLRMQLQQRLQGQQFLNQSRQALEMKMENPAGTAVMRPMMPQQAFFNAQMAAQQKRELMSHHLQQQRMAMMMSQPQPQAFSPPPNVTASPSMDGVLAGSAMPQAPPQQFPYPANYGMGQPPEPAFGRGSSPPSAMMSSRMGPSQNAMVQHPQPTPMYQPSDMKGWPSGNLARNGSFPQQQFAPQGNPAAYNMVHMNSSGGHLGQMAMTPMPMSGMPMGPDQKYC
RAM inhibit – inhibitors of the yeast RAM network, primary screen, dse1pr::URA3 reporter, 5-FOA selection | S. cerevisiae dse1pr::URA3 reporter, 5-FOA growth OD615, 2 d; analog-sensitive cbk1-as2 kinase mutant strain | inhibition, % at 50 µM | 190,000 compounds, 1.8% hits;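 active = inhibition above a set limit, 3 SD over mean compound inhibition, cut at about 8.4% in these data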;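 note: 0% = DMSO-only wells with no growth and 100% = 10 µM 1-NA-PP1 full growth; inhibition rescues growth on 5-FOA so higher OD means more RAM inhibition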
NCF1 inh – p47phox/p22phox peptide binding inhibitors, primary screen, biochemical, uHTS, NADPH oxidase regulatory subunit; Neutrophil cytosol factor 1 (Homo sapiens), P14598; fluorescence polarization, 2 h; inhibition, % at 24.7 µM; 220,000 compounds, 0.53% hits; AID 1274, 2008;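 active = inhibition above about 30%, limit read from the data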;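 note: 0% = p47phox with labelled peptide and 100% = labelled peptide alone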
Dynein transport – inhibitors of GR-EGFP nuclear translocation, primary screen, dynein cargo transport inhibitor project, imaging, high-content, 3617.4 mouse cells | test concentration mostly 20 µM; stimulated with dexamethasone, 1 µM; active compounds read low | z-score, hits read low | 220,000 compounds, 0.47% hits | AID 1381, 2008;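 active = plate z-score of nuclear minus cytoplasmic receptor signal below a set negative limit, without overly bright fluorescence or cell loss, cut at about -3.5 in these data, passing the limit was not always enough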;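 note: z-score of nuclear minus cytoplasmic ring GR-EGFP intensity difference per well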
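Buffer or medium: tetracycline-free induction medium containing charcoal-stripped FBS / Reagent: dexamethasone agonist, 1.0 µM final, for 30 min / Technique: automated 10x imaging of fixed Hoechst-stained cells / Times: induction 48 h, compound 1 h, agonist 30 min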
An asterisk follows results filed as active; . = no result shown; + = active, no number; ! = not confirmed by another sample.

SMILES	pCIP destab	RAM inhibit	NCF1 inh	Dynein transport
C=CCSc1nnc(-c2ccncc2)n1-c1ccc(OCC)cc1	4	1	+	-0.0015
O=C(COC(=O)c1ccc2c(c1)C(=O)N(c1cccc3ncccc13)C2=O)c1ccc(Cl)cc1	12	4	56*	-0.11
COC(=O)c1ccc2c(=O)n(CCCN3CCOCC3)c(=S)[nH]c2c1	-6	1	-5	-0.25
Cc1ccc(C=C2C(Cl)=C(Cl)C(Cl)=C2Cl)cc1	-4	.	-2	-6.2*
Cc1cccc(Nc2nnc(SCC(=O)NCc3cccs3)s2)c1	8	8.5*	-10	-0.49
Cc1ccc2nc3sc(C(=O)Nc4c(C)[nH]c(=O)[nH]c4=O)c(N)c3cc2c1	4	8	-9	-0.41
Cc1ccc(NC(=O)C(OC(=O)c2ccc(O)cc2)c2ccccc2)cc1Cl (stereo not drawn)	2	8.5*	-33	0.08
O=C(NC1CCCCC1)C1CCCN(S(=O)(=O)c2ccc(F)cc2)C1 (stereo not drawn)	4	.	.	.
O=C(NCc1nnc(SCC(=O)N2CCOCC2)o1)c1c(F)cccc1Cl	2	1	-14	-0.32
O=C(NCc1ccc(F)cc1)c1ccccc1OCc1ccccc1	-7	10*	-2	0.63
COc1cc(/C=C2/CC/C(=C/c3ccc(O)c(OC)c3)C2=O)ccc1O	-11	.	-38	-1
CCC(C)NC(=O)c1c(N)n(/N=C/c2ccccn2)c2nc3ccccc3nc12 (stereo not drawn)	-14	0	-41	0.92
COc1ccccc1NC(=O)CCCc1nnc2n(C)c(=O)c3sccc3n12	-21	.	.	.
Cc1cccn2c(=O)c(C=O)c(N3CCCCC3)nc12	4	1	2	0.87
COc1ccc(-c2cc(C(F)(F)F)nc(NCc3ccco3)n2)cc1OC	-7	3	10	-0.069
C=CCc1ccccc1OCCSc1nc2ccc([N+](=O)[O-])cc2s1	1	11*	-53	-0.39
CCCCn1ccnc1C(=O)c1cccc(S(=O)(=O)N2CC(C)CC(C)C2)c1 (stereo not drawn)	-3	8.7*	-14	1
CCOC(=O)N1CCC(NC(=O)c2cc(-c3ccc(OC)cc3)nc3ccccc23)CC1	7	.	.	.
CSc1cccc(NC(=S)N(CCCN2CCCC2)Cc2cccs2)c1	-5	2	10	-0.95
COc1ccc(C(=O)NNC(=O)CSc2ccccc2)cc1	2	1	.	-0.4
NS(=O)(=O)c1ccc(N/N=C/c2cn(-c3ccccc3)nc2-c2cccs2)c([N+](=O)[O-])c1	-18	5	9	-0.00051
CSc1ccc(/C=C/C(=O)c2ccc(NC(=O)C(C)C)cc2)cc1	-6	10*	-16	1.4
CCCc1nn2c(=O)cc(O)nc2s1	-4	1	-18	-0.63
COC(=O)CSc1nc2sc3c(c2c(=O)[nH]1)CCC3	4	.	76*	-0.25
O=C(CSc1nnc(SCc2cccc3ccccc23)s1)c1ccc2c(c1)OCO2	-1	8.8*	-21	0.16
SMILES	pCIP destab	RAM inhibit	NCF1 inh	Dynein transport
CN(CC(O)COc1ccc2ccccc2c1)C1CCCCC1 (stereo not drawn)	-5	.	.	.
Cc1cc(=O)oc2cc(OCC(=O)Nc3cccc(S(=O)(=O)N(C)C)c3)ccc12	-6	5	31*	0.23
CC(C)(C)SC(=O)C[C@@H]1NS(=O)(=O)OC2CCCCC21 (stereo partly drawn)	-10	.	.	.
Cc1ccc(NC(=O)COC(=O)/C(=C/c2cccs2)c2cccs2)cc1S(=O)(=O)N(C)C	-10	8.9*	-46	0.11
N#Cc1ccc(N/N=C/c2cn(-c3ccccc3)nc2-c2ccccc2)c([N+](=O)[O-])c1	5	4	51*	-0.72
Cc1ccc(CSc2nnc(SCC(=O)N/N=C/c3c[nH]c4ccccc34)s2)cc1	-5	3	39*	0.27
O=[N+]([O-])c1cccc(-c2nc(-c3ccccc3)c(-c3cccs3)[nH]2)c1	5	8.5*	-12	-0.38
CCCCNC(=S)N/N=C/C1=CCC2CC1C2(C)C (stereo not drawn)	2	8.6*	-5	1.9
N#Cc1ccccc1NC(=O)CSc1nnc(-c2ccccc2O)n1-c1ccccc1	-8	10*	-13	0.34
CCOc1cc(/C=C2\C(=O)N(Cc3ccc(C)cc3)C(C)=C2C(=O)OC)ccc1O	-3	5	-4	-3.3
N#CCC(CNc1ncc(C(F)(F)F)cc1Cl)OC(=O)c1ccc(Cl)cc1Cl (stereo not drawn)	-14	9.6*	-1	-0.27
CCCCCCn1nc(C(=O)Nc2nc3c(s2)CCCC3)c2ccccc2c1=O	-18	11*	3	0.52
Cc1c(Nc2cc(Cl)c3nonc3c2[N+](=O)[O-])c(=O)n(-c2ccccc2)n1C	-6	2	-9	-6*
O=C(/C=C/c1ccc(N2CCC(c3ccccc3)=N2)cc1)c1ccccc1	-10	11*	-241	-5.7*
O=C(/C=C/c1ccc2c(c1)OCO2)c1ccc[nH]1	3	1	81*	-0.017
CCOc1cc(C2C3=C(CCCC3=O)N(CCC(=O)O)C3=C2C(=O)CCC3)ccc1OS(=O)(=O)c1ccc(C)cc1	-11	2	-11	0.55
Cc1cc(=O)oc2cc(NC(=O)c3cccc(S(=O)(=O)N(C)C)c3)ccc12	-3	.	.	.
CN(CCOc1ccccc1Cl)Cc1ccccc1	-4	.	.	.
COc1c(O)cc2oc(-c3ccc(O)cc3)cc(=O)c2c1O	-2	.	-15	0.22
COc1cc2ccccc2cc1C(=O)N1CCN(C(C)=O)CC1	0	.	.	.
CCOC(=O)N1CCN(CCC(=O)c2ccc(Cl)cc2)CC1	-4	1	-14	-5.4*
CC(/C=N/n1c(COc2ccccc2)n[nH]c1=S)=C\c1ccccc1	-6	8.4*	1	0.26
CC(=O)c1ccc(NC(=O)c2ccc(CSc3ccccc3)o2)cc1	14	8.6*	-7	0.16
Cc1ccc(NC(=O)Cn2c([N+](=O)[O-])cnc2C)cc1Cl	-6	.	.	.
CCCc1nc2ccc(NC(=O)NCCC(=O)OCC)cc2c(=O)n1Cc1ccc(Cl)cc1	-4	2	-1	1.1
SMILES	pCIP destab	RAM inhibit	NCF1 inh	Dynein transport
CCC(C)(C)c1ccc(OCCCC[n+]2ccccc2)c(C(C)(C)CC)c1	-4	-2	8	-3.7*
CCCCN=c1sc(C(=O)OC)cc(=O)n1CCCC	-12	1	-20	-0.46
COc1ccc(Nc2nc(S(=O)(=O)c3ccc(C)cc3)c(Cl)s2)cc1	-1	6	-3	0.31
Cc1ccccc1Nc1nc(CSc2nnnn2-c2ccccc2)cs1	-7	2	-49	2.5
Cc1ccc(CN2CCN(C3CCOCC3)CC2CCO)cc1 (stereo not drawn)	5	-1	-6	-1.2
CCOc1ccccc1NC(=O)C(OC(=O)c1ccccc1)c1ccccc1 (stereo not drawn)	-7	6	-14	1.1
O=C(CCN1C(=O)c2ccccc2C1=O)Nc1ccc(-c2nc3ccccc3s2)cc1	-8	8.9*	15	0.15
CC(C)CNC(=S)N(CCO)Cc1cc2cc3c(cc2[nH]c1=O)OCO3	3	.	.	.
CC(=O)N1CCC(C(=O)N2CCN(S(=O)(=O)c3ccc(F)cc3)CC2)CC1	-1	.	.	.
